The values below come from PubChem BioAssay.

SMILES strings stand for the structures. Calls of active or inactive are those of the source.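 The calls were made as follows, unless noted: active = visually confirmed hit in the image check and inhibition above 20%; inconclusive = visually confirmed hit but inhibition not above 20%; inactive = no visual hit in the image check.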

Assay [1] is described as follows: inhibitors of TNFa-induced NFkB p65 translocation, primary screen, imaging, HUVEC, MLSMR starter and 10KST1 sets (AID 438;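 active = inhibition above 20% together with a positive visual image hit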;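 also: compound added about 3h40 before a 20 min TNFalpha stimulation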;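 as to inhibition: signal is the nuclear over cytoplasmic p65 intensity ratio per well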). The following applies: HUVEC TNFa-induced p65 nuclear translocation; cell count: measured here: nuclei count (cytotoxicity indicator), at 2.08 µM; inhibition: at 2 µM, stronger effect = higher value, 0% TNFa-plus-vehicle, 100% no-TNFa wells.
Assay [2] can be described thus: inhibitors of E-selectin induction by TNFa, primary screen, imaging, HUVEC, immunofluorescence, MLSMR starter and 10KST1 sets (AID 487).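 As to inhibition: signal is fraction of cell area covered by stained E-selectin grains.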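 As to nuclei count: 100% = median nuclei count of all wells on the same plate.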 The following applies: HUVEC TNFalpha-induced E-selectin immunofluorescence imaging, at 2 µM; inhibition: stronger effect = higher value; nuclei count: measured here: cell number, toxicity.
Assay [3] is described as follows: DUSP6 inhibitors restoring Erk phosphorylation by chemical complementation, primary imaging in DUSP6-transfected HeLa (AID 609;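 active = compounds giving at least 50% inhibition in the cell-based MKP-3 phosphatase rescue imaging test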;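 as to inhibition: phospho-Erk level distribution per well compared with pooled transfected vehicle control wells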). Particulars: HeLa MKP-3 transfected, phospho-Erk imaging KS statistic, at 10 µM, cells stimulated with TPA for 15 min.
In assay [4] the target is Dual specificity protein phosphatase 6 (Homo sapiens) (UniProt Q16828). The assay is described as above. The following applies: HeLa MKP-3 transfected, phospho-Erk imaging KS statistic; at 10 µM; stronger effect = higher value; cells stimulated with TPA for 15 min.
The target in assay [5] is Voltage-gated potassium channel subunit beta-2 (Rattus norvegicus) (UniProt P62483). The experiment in a line: KvBeta enzyme negative modulators, primary screen, biochemical, NADPH fluorescence (AID 622;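 active = fluorescence slope higher than the sample average by over 3 SD, cut at about -0.22 in these data, passing the limit was not always enough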;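 also: slope of raw intensity against log time taken from 70 to 1610 s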). Particulars: recombinant KvBeta, 4-cyanobenzaldehyde reduction, at 10 µM, stronger effect = higher value.
The target is the same in assay [6]. Description: KvBeta positive modulators, primary screen, biochemical, NADPH fluorescence (AID 623;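 active = NADPH fluorescence slope more negative than the mean of all samples by about 3 SD, 99.7% confidence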;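 also: fluorescence intensity change per second fitted from 20 to 320 s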). The following applies: Recombinant KvBeta, NADPH fluorescence decrease slope, 10 min; at 10 µM; stronger effect = lower value.
Assay [7] deals with Alpha-2C adrenergic receptor (Homo sapiens) (UniProt P18825). The experiment in a line: modulators of alpha2C/GIRK thallium flux, primary screen, cell-based, HEK293 alpha2C/GIRK1/2 (AID 624;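 active = fluorescence slope after compound addition differing from the mean of all screened samples at 99.7% confidence, in either direction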;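 also: slope of fluorescence ratio to pre-addition baseline per second over 15 to 24 s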). The following applies: thallium flux BTC fluorescence, at 10 µM, actives lie on both sides.
Assay [8] can be described thus: inhibitors of larval lipid processing in zebrafish, primary screen, whole organism, PED6 fluorescence, gall bladder and intestine (AID 686;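 active = a full or partial loss of lipid-probe fluorescence in the fish gall bladder, intestine or both, judged by eye; inactive = no fluorescence loss, or compound toxic to the fish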;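 also: signal comes from phospholipase A2 cleavage of quenched PED6 carried via bile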). Particulars: Zebrafish larvae PED6 lipid processing, fluorescence scoring; screened at 20 µM (by protocol). A digest of the protocol: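 Doses: 20 µM single dose. Test system: live zebrafish larvae aged 5-7 days, whole organism. Quantity: five larvae per well. Measured by: By-eye fluorescence microscopy. Reagent: ingested quenched lipid PED6 at 100 nM. Read-out: visual per-well fluorescence inhibition score. Times: overnight exposure of larvae to compound plus PED6.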

Assay [9] is described as follows: inhibitors of Chlamydomonas gravitaxis, primary screen, whole organism, Chlamydomonas reinhardtii, WT vs cilia-less mutant, absorbance, 96-well (AID 463189;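 active = inhibition at or above 50% relative to wild type and mutant plate controls; inactive = inhibition below 50%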;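 also: 0% = wild type cc124 cells in DMSO and 100% = ciliumless bld1 mutant cells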). Particulars: OD600 absorbance, 2 days, at 10 µM, stronger effect = higher value.
The mark [10] stands for this setting: measured here: cell density z-score.
[11] abbreviates: measured here: nuclear c-Myc green intensity z-score.
The mark [12] stands for this setting: measured here: nuclear pErk red intensity z-score, stronger effect = higher value.

Sequence of Alpha-2C adrenergic receptor (Homo sapiens) (P18825 whole entry, looked up): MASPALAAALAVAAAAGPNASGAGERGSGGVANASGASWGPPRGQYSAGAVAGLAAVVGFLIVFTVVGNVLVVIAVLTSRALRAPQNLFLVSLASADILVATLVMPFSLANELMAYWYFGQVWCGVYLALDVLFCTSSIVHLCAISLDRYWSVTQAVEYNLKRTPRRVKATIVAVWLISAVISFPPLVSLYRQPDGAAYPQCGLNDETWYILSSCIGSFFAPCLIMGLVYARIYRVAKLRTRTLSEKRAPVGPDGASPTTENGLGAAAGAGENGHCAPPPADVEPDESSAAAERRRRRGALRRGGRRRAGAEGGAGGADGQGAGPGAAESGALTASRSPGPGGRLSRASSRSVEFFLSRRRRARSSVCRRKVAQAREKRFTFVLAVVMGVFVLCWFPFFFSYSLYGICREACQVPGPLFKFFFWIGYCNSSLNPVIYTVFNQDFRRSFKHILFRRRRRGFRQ
Sequence of Voltage-gated potassium channel subunit beta-2 (Rattus norvegicus) (P62483 whole entry, looked up): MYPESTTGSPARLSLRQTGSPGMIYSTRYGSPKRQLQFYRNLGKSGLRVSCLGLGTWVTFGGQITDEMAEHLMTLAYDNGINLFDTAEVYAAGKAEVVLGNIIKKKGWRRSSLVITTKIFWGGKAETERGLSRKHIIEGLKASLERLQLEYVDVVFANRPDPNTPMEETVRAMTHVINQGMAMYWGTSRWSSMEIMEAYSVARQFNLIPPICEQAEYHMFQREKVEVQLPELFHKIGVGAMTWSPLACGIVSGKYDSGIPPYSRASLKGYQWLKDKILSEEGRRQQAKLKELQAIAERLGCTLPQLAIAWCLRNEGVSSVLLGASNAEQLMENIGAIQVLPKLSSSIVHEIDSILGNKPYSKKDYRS
Sequence of Dual specificity protein phosphatase 6 (Homo sapiens) (Q16828 whole entry, looked up): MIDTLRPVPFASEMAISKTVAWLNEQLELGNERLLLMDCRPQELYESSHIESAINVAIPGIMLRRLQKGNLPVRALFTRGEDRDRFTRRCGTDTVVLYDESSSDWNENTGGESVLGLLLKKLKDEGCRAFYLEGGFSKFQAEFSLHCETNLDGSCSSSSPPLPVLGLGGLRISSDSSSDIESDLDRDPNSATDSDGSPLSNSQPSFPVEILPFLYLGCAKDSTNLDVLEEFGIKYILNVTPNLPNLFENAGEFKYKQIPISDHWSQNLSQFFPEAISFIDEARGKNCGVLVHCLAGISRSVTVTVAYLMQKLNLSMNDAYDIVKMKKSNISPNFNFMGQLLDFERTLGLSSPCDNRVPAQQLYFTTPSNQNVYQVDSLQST

For `O=C(c1cccs1)N1CCC(N2CCN(c3ccccc3)CC2)CC1`, the cell count in [1] stood at 390. Also, the inhibition was -7.3% (inactive) in assay [1], -50.1% (inactive) in assay [2], 11.3% (inactive) in assay [4] and 43.7% (inactive) in assay [9]. In [2], this molecule showed a nuclei count of 119%. For the same molecule, the results for the z-score in assay [3] (setting [10]), in assay [3] (setting [11]) and in assay [3] (setting [12]) were 0.783, 0.365 and -0.94, respectively. Moreover, the fluorescence slope in [5] is -0.378 (inactive). Besides, the NADPH fluorescence slope in assay [6] was -1.9e-05 (inactive). The slope in [7] is 0.00799 (inactive). For the same molecule, the molecule was called inactive in assay [8].
For `COc1cc(C2CC(C(F)(F)F)n3ncc(C(=O)O)c3N2)cc(OC)c1OC` (configuration not stated), in [1], the cell count amounted to 515. Further, the inhibition in [1] was -6.9% (inactive); in assay [2], 18.3% (inactive); in [4], -2.07% (inactive); in [9], -0.326% (inactive). This molecule also returned a nuclei count in assay [2] of 119%. Further, the results for the z-score in assay [3] (setting [10]), in assay [3] (setting [11]) and in [3] (setting [12]) were -0.754, 0.674 and 1.11, respectively. The fluorescence slope in [5] was -0.517 (inactive). Further, the NADPH fluorescence slope in assay [6] was -9.9e-05 (inactive). Also, in assay [7], the slope was 0.0046 (inactive). In assay [8], the molecule was called inactive.
`CCOP(=O)(c1ccccc1)c1nc(-c2ccccc2C)oc1N1CCCCC1` (configuration not stated): in assay [1], the cell count amounted to 603. The inhibition was -2.4% (inactive) in assay [1], -34% (inactive) in [2], 13.2% (inactive) in [4] and 56.6% (active) in assay [9]. Also, the nuclei count in assay [2] was found to be 167%. The z-score in [3] (setting [10]) is -0.907; in assay [3] (setting [11]) it was 0.675; in assay [3] (setting [12]), 1.07. Further, the fluorescence slope in assay [5] was -0.49 (inactive). In addition, in [6], the NADPH fluorescence slope was -0.000125 (inactive). In addition, the slope in [7] was 0.00422 (inactive). Besides, the call in assay [8] was inactive.
Regarding `O=S(CCc1ccncc1)Cc1ccccc1` (configuration not stated), the cell count in assay [1] amounted to 337. The inhibition is -23.4% (inactive) in [1], -114% (inactive) in assay [2], -14% (inactive) in assay [4] and -11.4% (inactive) in assay [9]. In addition, in [2], the nuclei count is 140%. For the same molecule, the z-score in assay [3] (setting [10]) was -0.83; in [3] (setting [11]) it was 1.38; in assay [3] (setting [12]) it was 2.01. Besides, the fluorescence slope in [5] is -0.427 (inactive). The NADPH fluorescence slope in assay [6] is -0.000147 (inactive). Further, in assay [7], the slope was 0.00701 (inactive). In addition, the outcome in assay [8] was inactive.
In the case of `ClC(Br)=C(n1cnc2ccccc21)n1cnc2ccccc21`, the cell count in assay [1] worked out at 536. Further, the inhibition is -11% (inactive) in assay [1], -108% (inactive) in assay [2], 16.1% (inactive) in assay [4] and 30.5% (inactive) in assay [9]. The nuclei count in assay [2] came out at 155%. Moreover, the z-score was 1.2 in assay [3] (setting [10]), -0.506 in [3] (setting [11]) and -1.02 in [3] (setting [12]). Moreover, the fluorescence slope in assay [5] was -0.523 (inactive). Besides, the NADPH fluorescence slope in [6] is -3.7e-05 (inactive). Moreover, in assay [7], the slope was 0.00536 (inactive). Further, the molecule was called inactive in assay [8].
As for `Nc1ccc2ncccc2c1N`, the cell count in assay [1] was 537. For the same molecule, the inhibition is -10% (inactive) in [1], -47.1% (inactive) in [2], -9.66% (inactive) in assay [4] and -1.57% (inactive) in assay [9]. The nuclei count in assay [2] was 103%. Besides, the z-score in assay [3] (setting [10]) was 0.673; in assay [3] (setting [11]), 1.61; in assay [3] (setting [12]) it was 0.017. Moreover, the fluorescence slope in assay [5] was -0.517 (inactive). The NADPH fluorescence slope in assay [6] was -2.1e-05 (inactive). Besides, the slope in assay [7] is 0.0034 (inactive). For the same molecule, in assay [8], the molecule was called inactive.
Turning to `OCCNc1nc(-c2ccccc2)c2ccccc2n1`, the cell count in assay [1] amounted to 419. The inhibition was -4.7% (inactive) in [1], -153% (inactive) in assay [2], -10.1% (inactive) in assay [4] and -5.43% (inactive) in assay [9]. In assay [2], this molecule came in with a nuclei count of 133%. Moreover, the results for the z-score in [3] (setting [10]), in assay [3] (setting [11]) and in [3] (setting [12]) were -0.162, 1.09 and -0.852, respectively. Further, in [5], the fluorescence slope was -0.341 (inactive). In addition, the NADPH fluorescence slope in [6] is -1.3e-05 (inactive). Further, the slope in assay [7] is 0.00672 (inactive). Also, the molecule was classed as inactive in assay [8].
In the case of `Cc1[nH]c(=O)[nH]c(=O)c1S(=O)(=O)N1CCCC1`, the cell count in assay [1] stood at 473. The inhibition in [1] was -7.5% (inactive); in [2], -107% (inactive); in assay [4] it was -3.98% (inactive); in assay [9], -0.601% (inactive). In [2], the nuclei count was 116%. In addition, the z-score is -1.16 in assay [3] (setting [10]), 0.0534 in assay [3] (setting [11]) and 0.397 in [3] (setting [12]). Also, the fluorescence slope in assay [5] is -0.476 (inactive). Also, the NADPH fluorescence slope in [6] is -0.000255 (inactive). Besides, the slope in [7] was 0.00533 (inactive). Moreover, the outcome in assay [8] was inactive.
Turning to `COc1ccccc1C(=O)N1CCCC1(C#N)c1ccccc1` (configuration not stated), the cell count in assay [1] came out at 653. Further, the inhibition in assay [1] was 1.8% (inactive); in [2] it was -44.9% (inactive); in assay [4] it was -6.48% (inactive); in assay [9] it was 13% (inactive). This molecule also came in with a nuclei count in [2] of 121%. Further, the z-score in [3] (setting [10]) was -0.569; in assay [3] (setting [11]), -0.677; in [3] (setting [12]), -0.674. For the same molecule, the fluorescence slope in assay [5] was -0.475 (inactive). The NADPH fluorescence slope in assay [6] is -0.000294 (inactive). Besides, in assay [7], the slope is 0.00555 (inactive). In addition, in [8], the molecule was called inactive.
For the molecule `O=c1/c(=C\c2cccn2-c2ccccc2)sc2nc3ccccc3n12`, the cell count in assay [1] is 640. Besides, the inhibition in assay [1] is -5.8% (inactive); in assay [2], -42.1% (inactive); in assay [4], 3.56% (inactive); in [9], 9.26% (inactive). For the same molecule, the nuclei count in assay [2] was determined as 99.1%. The values for the z-score in assay [3] (setting [10]), in assay [3] (setting [11]) and in assay [3] (setting [12]) were -0.282, 0.665 and 0.128, respectively. Moreover, the fluorescence slope in assay [5] was -0.181 (inactive). The NADPH fluorescence slope in assay [6] is 8.6e-06 (inactive). In addition, the slope in assay [7] was 0.00666 (inactive). Moreover, the molecule was classed as inactive in assay [8].
On to `O=C(CC(c1ccccc1)c1ccco1)N1CCOCC1` (configuration not stated), for which, in [1], the cell count was 294. The inhibition is -28.3% (inactive) in [1], -96.2% (inactive) in [2], 14% (inactive) in [4] and -5.11% (inactive) in assay [9]. The molecule also came in with a nuclei count in assay [2] of 84.1%. In addition, the figures for the z-score in assay [3] (setting [10]), in assay [3] (setting [11]) and in [3] (setting [12]) were -0.599, 0.143 and -0.229, respectively. Moreover, in [5], the fluorescence slope was -0.429 (inactive). Also, in assay [6], the NADPH fluorescence slope is -4.9e-05 (inactive). Also, the slope in assay [7] was 0.00649 (inactive). For the same molecule, in assay [8], the call was inactive.
With `COC(=O)c1cc2c(=O)n3cccc(C)c3nc2n(Cc2cccnc2)c1=N`, the cell count in assay [1] worked out at 626. Also, the inhibition is -15% (inactive) in assay [1], -113% (inactive) in assay [2], 25.7% (inactive) in assay [4] and 32.4% (inactive) in [9]. For the same molecule, the nuclei count in assay [2] came out at 159%. The z-score was 2.59 in assay [3] (setting [10]), -0.798 in assay [3] (setting [11]) and -0.054 in assay [3] (setting [12]). Further, the fluorescence slope in [5] is -0.523 (inactive). In addition, the NADPH fluorescence slope in [6] is -3.6e-05 (inactive). Besides, the slope in [7] is 0.00531 (inactive). For the same molecule, in assay [8], the call was inactive.
For the molecule `COc1ccc(/C=N/n2cncn2)cc1CSc1ccccn1`, in [1], the cell count worked out at 302. Besides, the inhibition in assay [1] is -17.2% (inactive); in assay [2], -137% (inactive); in assay [4], -2.29% (inactive); in assay [9] it was 27% (inactive). The molecule further showed a nuclei count in [2] of 114%. The z-score was -0.741 in [3] (setting [10]), 0.803 in assay [3] (setting [11]) and -0.342 in assay [3] (setting [12]). Further, the fluorescence slope in assay [5] was -0.32 (inactive). Moreover, the NADPH fluorescence slope in assay [6] is 9e-06 (inactive). For the same molecule, the slope in [7] is 0.00478 (inactive). Moreover, the molecule was called inactive in assay [8].
As for `Cn1c(=O)n(CCc2ccccc2)c(=O)c2c1ncn2Cc1ccccc1`, the cell count in [1] is 505. Further, the inhibition in assay [1] was -1.6% (inactive); in assay [2], 42.5% (inactive); in assay [4], -6.48% (inactive); in assay [9], -10.3% (inactive). In [2], the nuclei count is 115%. Further, the z-score in assay [3] (setting [10]) was -0.468; in assay [3] (setting [11]) it was 1.76; in [3] (setting [12]), -0.503. The fluorescence slope in assay [5] was -0.508 (inactive). Moreover, in assay [6], the NADPH fluorescence slope is -0.000139 (inactive). In addition, the slope in assay [7] was 0.00833 (inactive). In [8], the molecule was classed as inactive.
